In ChEMBL document CHEMBL1148584, “Effect of polyamine homologation on the transport and biological properties of heterocyclic amidines” (J Med Chem, 2006):
Values belong to the compound of their own block, whether it stands above or below them.

Key:
[1] = target: Phosphodiesterase 1 (Bos taurus, UniProt Q01061+P14100); test: Inhibition of bovine calmodulin-activated cAMP dependent phosphodiesterase; format: protein assay
Procedure, shortened: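 Crude bovine heart PDE preparation containing calmodulin and Ca²⁺ (0.2 milliunit). Incubated 20 min at 37 °C with 0.1 mM [8-³H]cAMP and graded drug concentrations in 30 mM Tris-HCl, 3 mM MgSO₄, 0.6 mM AMP. Stopped with ZnSO₄; Ba(OH)₂ precipitated AMP with BaSO₄; supernatant radioactivity counted. IC50 is the concentration giving 50% inhibition.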

[2] = Selectivity for uptake in CHO cell line over CHO-MG cell line at 25 uM; format: functional, Cricetulus griseus
Procedure, shortened: (§1)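 Ratio of intracellular conjugate level in CHO over CHO-MG cells. Both lines were exposed to conjugate 24 h after seeding at 2 × 10⁵ cells/mL, for 24 h with 2 mM aminoguanidine in the medium. Levels were measured by ion-pair HPLC of perchloric extracts and normalised to protein (nmol/mg).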

[3] = test system: L1210; test: Intracellular level of spermine in L1210 cells in the presence of DFMO at 25 uM; format: functional, cell-based; conditions: Mus musculus
Procedure, shortened: (§2)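 L1210 cells in RPMI 1640/10% FCS with 2 mM aminoguanidine, seeded at 4 × 10⁴ cells/mL. Conjugate, with or without 5 mM DFMO, added at seeding; cells cultured 48 h, washed in cold NaCl, and extracted with 0.2 N HClO₄. Conjugate and free putrescine, spermidine and spermine quantified by ion-pair HPLC (UV 254 nm, fluorescence ex 345/em 455 nm); normalised to protein. Student's t-test, p<0.05.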

[4] = test system: L1210; test: Intracellular level of conjugate in L1210 cells in the absence of DFMO at 25 uM; format: functional, cell-based; conditions: Mus musculus; procedure, shortened: as §2
[5] = test system: L1210; test: Intracellular level of spermine in L1210 cells in the absence of DFMO at 25 uM; format: functional, cell-based; conditions: Mus musculus; procedure, shortened: as §2
[6] = test system: L1210; test: Intracellular level of conjugate in L1210 cells in the presence of DFMO at 25 uM; format: functional, cell-based; conditions: Mus musculus; procedure, shortened: as §2
[7] = test system: L1210; test: Intracellular level of spermidine in L1210 cells in the presence of DFMO at 25 uM; format: functional, cell-based; conditions: Mus musculus; procedure, shortened: as §2
[8] = test system: CHO-MG; test: Inhibition of cell growth in CHO-MG cells in the presence of DFMO; format: functional, cell-based; conditions: Cricetulus griseus
Procedure, shortened: (§3)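 L1210 cells seeded at 5 × 10⁴ cells/mL with conjugate added at seeding; CHO/CHO-MG plated at 2 × 10³ cells/mL with conjugate added after overnight (24 h). 5 mM DFMO added together with conjugate; medium contains 2 mM aminoguanidine. After 48 h, growth read by MTT formazan absorbance at 540 nm. IC50 is 50% growth inhibition; mean of three determinations.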

[9] = test system: L1210; test: Intracellular level of putrescine in L1210 cells in the absence of DFMO at 25 uM; format: functional, cell-based; conditions: Mus musculus; procedure, shortened: as §2
[10] = test system: L1210; test: Intracellular level of spermidine in L1210 cells in the absence of DFMO at 25 uM; format: functional, cell-based; conditions: Mus musculus; procedure, shortened: as §2
[11] = test system: CHO; test: Cellular uptake in CHO cells at 25 uM; format: ADME, cell-based, Cricetulus griseus; conditions: chinese hamster
Procedure, shortened: (§4)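 CHO (RPMI 1640, 10% FCS, 2 mM aminoguanidine) and CHO-MG (plus L-proline) cells seeded at 2 × 10⁵ cells/mL. Conjugate added 24 h after seeding and cells harvested 24 h later, then washed in cold 0.14 M NaCl and sonicated in 0.2 N HClO₄. Supernatant analysed by ion-pair reversed-phase HPLC (n-octanesulfonate), expressed as nmol/mg protein; mean ± SD of three determinations.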

[12] = test system: L1210; test: Intracellular level of putrescine in L1210 cells in the presence of DFMO at 25 uM; format: functional, cell-based; conditions: Mus musculus; procedure, shortened: as §2
[13] = test system: CHO-MG; test: Cellular uptake in CHO-MG cells at 25 uM; format: ADME, cell-based, Cricetulus griseus; conditions: chinese hamster; procedure, shortened: as §4
[14] = test system: L1210; test: Inhibition of cell growth in L1210 cells in the presence of DFMO; format: functional, cell-based; conditions: Mus musculus; procedure, shortened: as §3
[15] = test system: L1210; test: Intracellular level of spermine in L1210 cells in the presence of DFMO at 10 uM; format: functional, cell-based; conditions: Mus musculus; procedure, shortened: as §2
[16] = test system: L1210; test: Intracellular level of spermidine in L1210 cells in the absence of DFMO at 10 uM; format: functional, cell-based; conditions: Mus musculus; procedure, shortened: as §2
[17] = test system: CHO; test: Inhibition of cell growth in CHO cells in the presence of DFMO; format: functional, cell-based; conditions: Cricetulus griseus; procedure, shortened: as §3
[18] = test system: L1210; test: Intracellular level of putrescine in L1210 cells in the presence of DFMO at 10 uM; format: functional, cell-based; conditions: Mus musculus; procedure, shortened: as §2
[19] = test system: L1210; test: Intracellular level of conjugate in L1210 cells in the absence of DFMO at 10 uM; format: functional, cell-based; conditions: Mus musculus; procedure, shortened: as §2
[20] = test system: L1210; test: Intracellular level of putrescine in L1210 cells in the absence of DFMO at 10 uM; format: functional, cell-based; conditions: Mus musculus; procedure, shortened: as §2
[21] = test system: L1210; test: Intracellular level of spermidine in L1210 cells in the presence of DFMO at 10 uM; format: functional, cell-based; conditions: Mus musculus; procedure, shortened: as §2
[22] = test system: L1210; test: Intracellular level of spermine in L1210 cells in the absence of DFMO at 10 uM; format: functional, cell-based; conditions: Mus musculus; procedure, shortened: as §2
[23] = test system: L1210; test: Intracellular level of conjugate in L1210 cells in the presence of DFMO at 10 uM; format: functional, cell-based; conditions: Mus musculus; procedure, shortened: as §2
[24] = test system: CHO-MG; test: Selectivity for uptake in CHO cell line over CHO-MG cell line at 10 uM; format: functional, cell-based; conditions: Cricetulus griseus; procedure, shortened: as §1
[25] = test system: CHO-MG; test: Cellular uptake in CHO-MG cells at 10 uM; format: ADME, cell-based, Cricetulus griseus; conditions: chinese hamster; procedure, shortened: as §4
[26] = test system: CHO; test: Cellular uptake in CHO cells at 10 uM; format: ADME, cell-based, Cricetulus griseus; conditions: chinese hamster; procedure, shortened: as §4

Structure (SMILES): CC1C[C@]2(C)C(NCCCO)=Nc3ccccc3[C@@H]2N(C)c2ccccc21 (some centres not stated)
- IC50 [1]: > 500 µM

Structure (SMILES): NCCCCNCCCN [SPERMIDINE]
- IC50 [8]: > 100 µM
- IC50 [1]: > 500 µM

Structure (SMILES): NCCCNCCCCNCCCN [SPERMINE]
- IC50 [8]: > 100 µM
- IC50 [1]: > 500 µM

Structure (SMILES): NCCCCN [PUTRESCINE]
- IC50 [8]: > 100 µM
- IC50 [1]: > 500 µM

Now from value to compound, other results behind:

- IC50 [1]: 30 µM
- Drug uptake [11]: 2.9 nmol/mg
- Drug uptake [13]: 3.1 nmol/mg
Structure (SMILES): CN(c1ccccc1)C1c2ccccc2N=C(NCCCNCCCCN)C1(C)C (configuration not stated)
- Selectivity ratio [2]: 1
- Drug uptake [3]: 10 nmol/mg
- Drug uptake [4]: 0.64 nmol/mg
- Drug uptake [5]: 10 nmol/mg
- Drug uptake [6]: 0.66 nmol/mg
- Drug uptake [7]: 1.4 nmol/mg
- IC50 [8]: > 100 µM
- Drug uptake [9]: 0.65 nmol/mg
- Drug uptake [10]: 21 nmol/mg
- Drug uptake [12]: 0.12 nmol/mg

- IC50 [14]: 2.4 µM
- IC50 [1]: 10 µM
- Drug uptake [11]: 2.2 nmol/mg
- Drug uptake [13]: 2.1 nmol/mg
Structure (SMILES): CNc1cccc2c1[C@H](C)C[C@]1(C)C(NCCCNCCCCNCCCN)=Nc3ccccc3[C@H]21
- Selectivity ratio [2]: 1
- Drug uptake [15]: 7.3 nmol/mg
- Drug uptake [16]: 16 nmol/mg
- IC50 [17]: 11 µM
- Drug uptake [18]: 0.04 nmol/mg
- IC50 [8]: 23 µM
- Drug uptake [19]: 0.95 nmol/mg
- Drug uptake [20]: 1.4 nmol/mg
- Drug uptake [21]: 0.51 nmol/mg
- Drug uptake [22]: 8.2 nmol/mg
- Drug uptake [23]: 2.1 nmol/mg

- IC50 [1]: > 500 µM
Structure (SMILES): CN(c1ccccc1)C1c2ccccc2N=C(NCCCO)C1(C)C (configuration not stated)

- IC50 [14]: 33 µM
- IC50 [1]: 51 µM
- Drug uptake [25]: 12 nmol/mg
- Drug uptake [26]: 13 nmol/mg
Structure (SMILES): CN(c1ccccc1)C1c2ccccc2N=C(NCCCCN)C1(C)C (configuration not stated)
- IC50 [17]: > 100 µM
- Ratio [24]: 1.1
- IC50 [8]: 13 µM

- IC50 [14]: > 100 µM
- IC50 [1]: > 500 µM
- Drug uptake [11]: 15.4 nmol/mg
- Drug uptake [13]: 2.2 nmol/mg
- Drug uptake [25]: 1.6 nmol/mg
- Drug uptake [26]: 11 nmol/mg
Structure (SMILES): NCCCCNCCCNC1=Nc2ccccc2CC1
- Selectivity ratio [2]: 7
- Drug uptake [15]: 12.1 nmol/mg
- Drug uptake [16]: 14.5 nmol/mg
- Ratio [24]: 6.9
- Drug uptake [19]: 4.3 nmol/mg
- Drug uptake [21]: 3.2 nmol/mg
- Drug uptake [22]: 7.1 nmol/mg
- Drug uptake [23]: 8.2 nmol/mg
